{
  "source": "ChEMBL document CHEMBL3739331",
  "about": "“Synthesis and Bioactivities of Kanamycin B-Derived Cationic Amphiphiles” (J Med Chem, 2015)",
  "key": {"Candida albicans [1]": {"test_system": "Candida albicans", "assay": "Antifungal activity against azole-susceptible Candida albicans ATCC MYA-2876 after 48 hrs by microbroth dilution method", "assay_type": "functional", "details": "ATCC MYA-2876, 48 h", "in_short": "(§1)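 Yeast MIC by broth microdilution, run in duplicate. The aminoglycoside compounds are read as MIC-0 (complete inhibition). Azoles are read as MIC-2 (50% inhibition).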"}, "[2]": {"assay": "Hemolytic activity against mouse RBC at 100 to 500 ug/ml after 60 mins", "assay_type": "ADME, cell-based", "details": "erythrocyte, 1 h"}, "[3]": {"assay": "Activity of Mycobacterium tuberculosis AAC(2')-1c/Serratia marcescens AAC(6')-2d assessed as compound conversion to 6'-monoacetylated product incubated for 20 hrs by TLC analysis"}, "Bacillus subtilis": {"test_system": "Bacillus subtilis", "assay": "Antibacterial activity against Bacillus subtilis 168 by microdilution method", "assay_type": "functional", "details": "subsp. subtilis str. 168", "in_short": "(§2)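 Broth microdilution MIC against the named bacterial strain, reported in μg/mL; each determination run at least in duplicate.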"}, "[4]": {"test_system": "Mycobacterium tuberculosis", "assay": "Activity of Mycobacterium tuberculosis AAC(2')-1c assessed as compound conversion to monoacetylated product incubated for 20 hrs by TLC analysis"}, "Escherichia coli": {"test_system": "Escherichia coli", "assay": "Antibacterial activity against Escherichia coli MC1061 by microdilution method", "assay_type": "functional", "in_short": "(§3)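 Broth microdilution MIC, in μg/mL, against a panel of Gram-positive and Gram-negative strains. Run at least in duplicate.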"}, "[5]": {"assay": "Activity of Mycobacterium tuberculosis […]/AAC(3)-4 (unknown origin)/Serratia marcescens AAC(6')-2d (unknown origin) assessed as compound conversion to diacetylated adduct incubated for 20 hrs by TLC analysis"}, "Enterococcus": {"test_system": "Enterococcus", "assay": "Antibacterial activity against vancomycin-resistant Enterococcus by microdilution method", "assay_type": "functional", "in_short": "as §3"}, "Candida albicans [6]": {"test_system": "Candida albicans", "assay": "Antifungal activity against azole-resistant Candida albicans MYA-1003 after 48 hrs by microbroth dilution method", "assay_type": "functional", "details": "MYA-1003, 48 h", "in_short": "as §1"}, "Klebsiella pneumoniae": {"test_system": "Klebsiella pneumoniae", "assay": "Antibacterial activity against Klebsiella pneumoniae ATCC 27736 by microdilution method", "assay_type": "functional", "in_short": "as §2"}, "[7]": {"test_system": "Mycolicibacterium smegmatis", "assay": "Antibacterial activity against Mycobacterium smegmatis MC2 155 by microdilution method", "assay_type": "functional", "details": "str. MC2 155", "in_short": "as §3"}, "A549": {"test_system": "A549", "assay": "Cytotoxicity against human A549 cells after 24 hrs by resazurin assay", "assay_type": "cell-based", "details": "human, a549, 24 h"}, "Candida albicans [8]": {"test_system": "Candida albicans", "assay": "Antifungal activity against azole-resistant Candida albicans ATCC 64124 after 48 hrs by microbroth dilution method", "assay_type": "functional", "details": "ATCC 64124, 48 h", "in_short": "as §1"}, "Serratia marcescens": {"test_system": "Serratia marcescens", "assay": "Activity of Serratia marcescens AAC(6')-2d assessed as compound conversion to monoacetylated product incubated for 20 hrs by TLC analysis"}, "Listeria monocytogenes [9]": {"test_system": "Listeria monocytogenes", "assay": "Resistance index, ratio of MIC for Listeria monocytogenes ATCC 19115 after 6-passage to MIC for Listeria monocytogenes ATCC 19115 by microdilution method", "assay_type": "functional", "in_short": "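Cells grown at subinhibitory concentration (1/2 MIC) seed each next round. The index compares the MIC at a later passage with the starting MIC.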"}, "Enterobacter cloacae": {"test_system": "Enterobacter cloacae", "assay": "Antibacterial activity against Enterobacter cloacae ATCC 13047 by microdilution method", "assay_type": "functional", "in_short": "as §2"}, "Listeria monocytogenes [10]": {"test_system": "Listeria monocytogenes", "assay": "Antibacterial activity against Listeria monocytogenes ATCC 19115 by microdilution method", "assay_type": "functional", "in_short": "as §2"}, "[11]": {"assay": "Activity of Mycobacterium tuberculosis AAC(2')-1c/AAC(3)-4 (unknown origin) assessed as compound conversion to 3'-acetylated product incubated for 20 hrs by TLC analysis"}, "Candida albicans [12]": {"test_system": "Candida albicans", "assay": "Antifungal activity against azole-resistant Candida albicans ATCC 90819 after 48 hrs by microbroth dilution method", "assay_type": "functional", "details": "ATCC 90819, 48 h", "in_short": "as §1"}, "Candida albicans [13]": {"test_system": "Candida albicans", "assay": "Antifungal activity against azole-resistant Candida albicans ATCC 64124 assessed as cell membrane permeabilization at 62.5 ug/ml after 1 hr by propidium iodide-staining based fluorescence microscopic analysis (reference value: <2%)", "assay_type": "functional"}, "Candida albicans [14]": {"test_system": "Candida albicans", "assay": "Antifungal activity against azole-resistant Candida albicans ATCC 10231 after 48 hrs by microbroth dilution method", "assay_type": "functional", "details": "ATCC 10231, 48 h", "in_short": "as §1"}, "Staphylococcus aureus [15]": {"test_system": "Staphylococcus aureus", "assay": "Antibacterial activity against Staphylococcus aureus ATCC 29213 by microdilution method", "assay_type": "functional", "in_short": "as §2"}, "Candida albicans [16]": {"test_system": "Candida albicans", "assay": "Antifungal activity against azole-resistant Candida albicans MYA-1237 after 48 hrs by microbroth dilution method", "assay_type": "functional", "details": "MYA-1237, 48 h", "in_short": "as §1"}, "Staphylococcus aureus [17]": {"test_system": "Staphylococcus aureus", "assay": "Antibacterial activity against Staphylococcus aureus NRS385 (USA 300) by microdilution method", "assay_type": "functional", "in_short": "as §3"}, "Staphylococcus aureus [18]": {"test_system": "Staphylococcus aureus", "assay": "Antibacterial activity against Staphylococcus aureus NRS22 (USA 600) by microdilution method", "assay_type": "functional", "in_short": "as §2"}, "Staphylococcus aureus [19]": {"test_system": "Staphylococcus aureus", "assay": "Antibacterial activity against Staphylococcus aureus NRS382 (USA 100) by microdilution method", "assay_type": "functional", "in_short": "as §2"}, "Aspergillus nidulans": {"test_system": "Aspergillus nidulans", "assay": "Antifungal activity against Aspergillus nidulans ATCC 38163 after 48 hrs by microbroth dilution method", "assay_type": "functional", "details": "ATCC 38163, 48 h", "in_short": "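Filamentous fungus MIC by broth microdilution, run in duplicate. All compounds are read as MIC-0 (complete inhibition).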"}, "Salmonella enterica": {"test_system": "Salmonella enterica", "assay": "Antibacterial activity against Salmonella enterica ATCC 14028 by microdilution method", "assay_type": "functional", "in_short": "as §2"}, "Staphylococcus aureus [20]": {"test_system": "Staphylococcus aureus", "assay": "Antibacterial activity against methicillin-resistant Staphylococcus aureus by microdilution method", "assay_type": "functional", "in_short": "as §3"}, "Staphylococcus aureus [21]": {"test_system": "Staphylococcus aureus", "assay": "Antibacterial activity against Staphylococcus aureus NRS383 (USA 200) by microdilution method", "assay_type": "functional", "in_short": "as §2"}, "[22]": {"assay": "Cytotoxicity against human BEAS2B cells after 24 hrs by resazurin assay", "assay_type": "cell-based, BEAS-2B", "details": "human, beas-2b"}, "[23]": {"test_system": "Staphylococcus epidermidis", "assay": "Antibacterial activity against Staphylococcus epidermidis ATCC 12228 by microdilution method", "assay_type": "functional", "in_short": "as §2"}, "Acinetobacter baumannii": {"test_system": "Acinetobacter baumannii", "assay": "Antibacterial activity against Acinetobacter baumannii ATCC 19606 by microdilution method", "assay_type": "functional", "in_short": "as §2"}, "[24]": {"assay": "Activity of AAC(3)-4 (unknown origin) assessed as compound conversion to monoacetylated product incubated for 20 hrs by TLC analysis"}, "Pseudomonas aeruginosa": {"test_system": "Pseudomonas aeruginosa", "assay": "Antibacterial activity against Pseudomonas aeruginosa ATCC 27853 by microdilution method", "assay_type": "functional", "in_short": "as §2"}, "[25]": {"assay": "Activity of AAC(3)-4 (unknown origin)/Serratia marcescens AAC(6')-2d assessed as compound conversion to 3'-acetylated product incubated for 20 hrs by TLC analysis"}, "Candida albicans [26]": {"test_system": "Candida albicans", "assay": "Antifungal activity against azole-susceptible Candida albicans ATCC MYA-2310 after 48 hrs by microbroth dilution method", "assay_type": "functional", "details": "ATCC MYA-2310, 48 h", "in_short": "as §1"}},
  "note": "The source made the active and inactive calls. No cut-off for these calls is given here.",
  "data": [
    {"molecule": "NC[C@H]1O[C@H](O[C@H]2[C@H](O)[C@@H](O[C@H]3O[C@H](CO)[C@@H](O)[C@H](N)[C@H]3O)[C@H](N)C[C@@H]2N)[C@H](N)[C@@H](O)[C@@H]1O", "note": "[BEKANAMYCIN]", "values": [
      {"measurement": "MIC", "setting": "Candida albicans [1]", "value": "> 125", "unit": "µg/mL"},
      {"measurement": "Activity", "setting": "[2]", "value": "Non-toxic"},
      {"measurement": "Activity", "setting": "[3]", "value": "inactive"},
      {"measurement": "MIC", "setting": "Bacillus subtilis", "value": 4, "unit": "µg/mL"},
      {"measurement": "Activity", "setting": "[4]", "value": "Active"},
      {"measurement": "MIC", "setting": "Escherichia coli", "value": 2, "unit": "µg/mL"},
      {"measurement": "Activity", "setting": "[5]", "value": "Active"},
      {"measurement": "MIC", "setting": "Enterococcus", "value": "> 128", "unit": "µg/mL"},
      {"measurement": "MIC", "setting": "Candida albicans [6]", "value": "> 125", "unit": "µg/mL"},
      {"measurement": "MIC", "setting": "Klebsiella pneumoniae", "value": 4, "unit": "µg/mL"},
      {"measurement": "MIC", "setting": "[7]", "value": "≤ 0.25", "unit": "µg/mL"},
      {"measurement": "Activity", "setting": "A549", "value": "Non-toxic"},
      {"measurement": "MIC", "setting": "Candida albicans [8]", "value": "> 125", "unit": "µg/mL"},
      {"measurement": "Activity", "setting": "Serratia marcescens", "value": "Active"},
      {"measurement": "Ratio", "setting": "Listeria monocytogenes [9]", "value": 4},
      {"measurement": "MIC", "setting": "Enterobacter cloacae", "value": 0.5, "unit": "µg/mL"},
      {"measurement": "MIC", "setting": "Listeria monocytogenes [10]", "value": "≤ 0.25", "unit": "µg/mL"},
      {"measurement": "Activity", "setting": "[11]", "value": "inactive"},
      {"measurement": "MIC", "setting": "Candida albicans [12]", "value": "> 125", "unit": "µg/mL"},
      {"measurement": "Activity", "setting": "Candida albicans [13]", "value": 5, "unit": "%"},
      {"measurement": "MIC", "setting": "Candida albicans [14]", "value": "> 125", "unit": "µg/mL"},
      {"measurement": "MIC", "setting": "Staphylococcus aureus [15]", "value": "≤ 0.25", "unit": "µg/mL"},
      {"measurement": "MIC", "setting": "Candida albicans [16]", "value": "> 125", "unit": "µg/mL"},
      {"measurement": "MIC", "setting": "Staphylococcus aureus [17]", "value": 32, "unit": "µg/mL"},
      {"measurement": "MIC", "setting": "Staphylococcus aureus [18]", "value": 32, "unit": "µg/mL"},
      {"measurement": "MIC", "setting": "Staphylococcus aureus [19]", "value": "> 128", "unit": "µg/mL"},
      {"measurement": "MIC", "setting": "Aspergillus nidulans", "value": "> 125", "unit": "µg/mL"},
      {"measurement": "MIC", "setting": "Salmonella enterica", "value": 2, "unit": "µg/mL"},
      {"measurement": "MIC", "setting": "Staphylococcus aureus [20]", "value": "> 128", "unit": "µg/mL"},
      {"measurement": "MIC", "setting": "Staphylococcus aureus [21]", "value": 128, "unit": "µg/mL"},
      {"measurement": "Activity", "setting": "[22]", "value": "Non-toxic"},
      {"measurement": "MIC", "setting": "[23]", "value": 0.5, "unit": "µg/mL"},
      {"measurement": "MIC", "setting": "Acinetobacter baumannii", "value": 4, "unit": "µg/mL"},
      {"measurement": "Activity", "setting": "[24]", "value": "Active"},
      {"measurement": "MIC", "setting": "Pseudomonas aeruginosa", "value": 16, "unit": "µg/mL"},
      {"measurement": "Activity", "setting": "[25]", "value": "inactive"},
      {"measurement": "MIC", "setting": "Candida albicans [26]", "value": "> 125", "unit": "µg/mL"}
    ]}
  ]
}
